Rows were chosen to be rich in hits. Some 3.1% of all compounds tested hit in one or more screens of this group.
KCNK9 block – inhibitors of human KCNK9 two-pore domain potassium channel; HEK293 KCNK9, FluxOR thallium flux fluorescence; stronger effect = lower value; B-score at 10 µM; 310,000 compounds, 1.2% hits;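 active = ratio B-score over 3 SD below the library mean, with starting fluorescence within 5 SD of its mean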;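 also: negative B-score means less thallium flux so channel inhibition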
KCNQ1 pot – human KCNQ1 channel potentiation or activation | 310,000 compounds, 0.35% hits | AID 2648 | B-score at 10 µM | CHO-K1 KCNQ1, thallium flux FluxOR fluorescence; stronger effect = higher value | P51787;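 active = fluorescence ratio B-score, a plate-corrected score, at least three library SD, with initial intensity B-score within 5 SD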
Target sequence (P51787 whole entry, looked up): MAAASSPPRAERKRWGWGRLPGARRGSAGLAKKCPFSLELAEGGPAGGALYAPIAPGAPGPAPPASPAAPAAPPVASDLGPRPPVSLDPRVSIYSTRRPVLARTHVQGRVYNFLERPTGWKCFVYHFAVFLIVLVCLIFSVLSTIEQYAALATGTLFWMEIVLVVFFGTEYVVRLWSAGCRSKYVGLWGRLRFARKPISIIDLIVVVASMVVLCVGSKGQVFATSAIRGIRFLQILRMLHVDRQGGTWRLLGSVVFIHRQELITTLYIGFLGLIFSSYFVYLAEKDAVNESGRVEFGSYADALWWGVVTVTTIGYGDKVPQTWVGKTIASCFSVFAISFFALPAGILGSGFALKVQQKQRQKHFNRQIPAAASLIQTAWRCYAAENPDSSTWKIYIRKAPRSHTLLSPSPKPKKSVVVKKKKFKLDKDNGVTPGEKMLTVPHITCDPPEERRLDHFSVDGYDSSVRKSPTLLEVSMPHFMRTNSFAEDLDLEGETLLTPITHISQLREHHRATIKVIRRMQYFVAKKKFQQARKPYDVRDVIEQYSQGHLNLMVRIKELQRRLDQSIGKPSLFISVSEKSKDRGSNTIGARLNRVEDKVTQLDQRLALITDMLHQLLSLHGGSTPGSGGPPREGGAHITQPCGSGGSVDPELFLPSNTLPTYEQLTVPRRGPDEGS
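System: CHO-K1 cells stably expressing KCNQ1 / Medium: assay buffer for compound exposure, DMSO matched across wells / Reagent: thallium- and potassium-containing depolarizing buffer / Compound: one concentration, matched DMSO / Incubation: 20 min compound pretreatment at room temperature / Measured by: kinetic FluxOR fluorescence, 10 s baseline plus 110 s post-stimulus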
KCNQ1 inh – human KCNQ1 channel inhibition | CHO-K1 KCNQ1, FluxOR thallium flux fluorescence; stronger effect = higher value | B-score at 10 µM | 310,000 compounds, 1.3% hits | AID 2642;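 active = compounds whose thallium flux B-score, printed positive for inhibition, exceeds three library SD while starting fluorescence stays within three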;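 also: channel opened by potassium depolarization with thallium stimulus after 20 min compound exposure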
KCNK3 block – human KCNK3 channel inhibition, primary screen. CHO-KCNK3 thallium flux, FluxOR fluorescence; stronger effect = lower value. AID 602410. B-score at 10 µM. 340,000 compounds, 0.84% hits. O14649;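 active = B-score under library mean minus 4 SD, starting fluorescence ratio at most library mean plus 5 SD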;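 also: more negative B-score means stronger inhibition of thallium flux through KCNK3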
hERG rescue – shields human hERG channel from block by proarrhythmic agents. activation (rescue from dofetilide block), less the hit threshold, % at 10 µM. Q12809. CHO-hERG, FluxOR thallium flux, dofetilide IC70 present. 310,000 compounds, 0.51% hits;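 active = activation above the mean of controls blocked by dofetilide plus 5 SD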;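 also: thallium influx through hERG after potassium depolarization seen as dye fluorescence rise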
KCNK3 confirm – human KCNK3 channel inhibition, confirmation assay; 2,400 compounds, 99% hits; ratio percent of control, % at 10 µM; CHO-KCNK3 thallium flux, FluxOR fluorescence; 0% buffer, 100% carvedilol maximal block; shares compounds with KCNK3 block;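 active = ratio percent of control, averaged over triplicates, above buffer control mean plus 5 SD, cut at about 64% in these data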;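 also: ratio is the fluorescence rise from min to max over baseline after thallium stimulus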
KCNK3 uninduced – activity in cells without induced KCNK3 expression | shares compounds with KCNK3 block | non-induced KCNK3 parental cells, FluxOR thallium flux; stronger effect = lower value | thallium flux ratio (lower = more inhibition) at 10 µM | 2,400 compounds, 40% hits | AID 651747;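 active = thallium flux ratio, averaged over three wells, more than 5 SD below the buffer control mean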;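 also: host cells are CHO cells without KCNK3 induction; ratio is peak minus trough fluorescence over baseline then normalized to buffer controls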
The depositor's hits bear a star.

For CCN(CC(=O)NCc1ccc(Cl)cc1)C(=O)CCOc1ccc(C)cc1 the results were KCNK9 block inactive, KCNQ1 pot inactive, KCNQ1 inh inactive, KCNK3 block inactive and hERG rescue -8.
Fc1ccc(/C=C2\CCCC3=C2Nc2ncnn2C3c2ccc(F)cc2)cc1 (centres undefined) was read as KCNK9 block inactive, KCNQ1 pot inactive, KCNQ1 inh inactive, KCNK3 block -9.6*, hERG rescue -14, KCNK3 confirm 114* and KCNK3 uninduced 0.14*.
For CCCn1nc(NC(=O)CC)c2cc3cccc(C)c3nc21 the results were KCNK9 block inactive, KCNQ1 pot inactive, KCNQ1 inh inactive, KCNK3 block inactive and hERG rescue -5.
Screening CN(C)Cc1c(-c2ccc(Cl)cc2)nc2ccc(Cl)cn12 returned KCNK9 block inactive, KCNQ1 pot inactive, KCNQ1 inh inactive, KCNK3 block inactive and hERG rescue -9.
CCOC(=O)c1nc(C)nc(Sc2n[nH]c(-c3cc(C(F)(F)F)cc(C(F)(F)F)c3)n2)c1C was read as KCNK9 block inactive, KCNQ1 pot inactive, KCNQ1 inh 6*, KCNK3 block -9.4*, hERG rescue -11, KCNK3 confirm 102* and KCNK3 uninduced 0.12*.
CC1CC(C)CN(C(=O)COC(=O)c2ccc(S(=O)(=O)N(C)c3ccccc3)cc2)C1 (centres undefined) was read as KCNK3 block inactive.
Screening CCOc1cc(C=O)cc(Br)c1OCC(=O)NCCc1ccccc1 returned KCNK9 block inactive, KCNQ1 pot inactive, KCNQ1 inh inactive, KCNK3 block inactive and hERG rescue -13.
Screening Cc1cccnc1NC(=O)Nc1cccc(Cl)c1 returned KCNK9 block inactive, KCNQ1 pot inactive, KCNQ1 inh inactive, KCNK3 block inactive and hERG rescue -2.
For COc1ccc(OC)c(CCNC(=O)c2ccc3c(=O)[nH]c4c(C(=O)NC(C)C)sc(=S)n4c3c2)c1 the results were KCNK9 block inactive, KCNQ1 pot inactive, KCNQ1 inh 10*, KCNK3 block -11*, hERG rescue -33, KCNK3 confirm 129* and KCNK3 uninduced inactive.
`O=C(CNC(=O)c1cccc(F)c1)N/N=C/c1cc(Br)ccc1OCc1ccccc1` gave KCNK9 block inactive, KCNQ1 pot inactive, KCNQ1 inh inactive, KCNK3 block inactive and hERG rescue -3.
Screening COc1ccc(/C=N/NC(=O)C2COc3ccccc3O2)cc1OC (centres undefined) returned KCNK9 block inactive, KCNQ1 pot inactive, KCNQ1 inh inactive, KCNK3 block inactive and hERG rescue -10.
`CC1(C)c2[nH]c3ccccc3c2C[C@@H]2C(=O)N(Cc3ccccc3)C(=O)N21` gave KCNK9 block inactive, KCNQ1 pot inactive, KCNQ1 inh inactive, KCNK3 block inactive and hERG rescue -10.
O=C(NCCCSc1ccccc1)c1cc(Br)ccc1O was read as KCNK9 block inactive, KCNQ1 pot inactive, KCNQ1 inh inactive, KCNK3 block -8.8*, hERG rescue -15, KCNK3 confirm 151* and KCNK3 uninduced 0.12*.
Screening O=C(CSc1nnc(-c2ccncc2)n1Cc1ccco1)Nc1ccccc1Cl returned KCNK9 block inactive, KCNQ1 pot inactive, KCNQ1 inh inactive, KCNK3 block inactive and hERG rescue -15.
Screening CCC(=NCc1ccco1)c1c(C(F)(F)F)[nH]n(-c2nc3ccccc3s2)c1=O returned KCNK9 block inactive, KCNQ1 pot inactive, KCNQ1 inh inactive, KCNK3 block -9*, hERG rescue -16, KCNK3 confirm 114* and KCNK3 uninduced inactive.
CCOc1ccccc1NC(=O)C(OC(=O)c1ccc(NC(=O)CC#N)cc1)c1ccccc1 (centres undefined) was read as KCNK9 block inactive, KCNQ1 pot inactive, KCNQ1 inh 8*, KCNK3 block -10*, hERG rescue -26, KCNK3 confirm 125* and KCNK3 uninduced 0.13*.
For Brc1ccc(-c2noc(COc3ccc4ccccc4c3)n2)o1 the results were KCNK9 block inactive, KCNQ1 pot inactive, KCNQ1 inh inactive, KCNK3 block -9.1*, hERG rescue -12, KCNK3 confirm 102* and KCNK3 uninduced inactive.
Screening CCOC(=O)c1cc2sccc2n1CC(=O)c1ccc2c(c1)OCCO2 returned KCNK9 block inactive, KCNQ1 pot inactive, KCNQ1 inh inactive, KCNK3 block -9.5*, hERG rescue -5, KCNK3 confirm 89* and KCNK3 uninduced inactive.
Screening COc1ccc(OC)c(NC(=O)CSc2ccc3ccccc3c2)c1 returned KCNK9 block inactive, KCNQ1 pot inactive, KCNQ1 inh inactive, KCNK3 block -11*, hERG rescue -6, KCNK3 confirm 118* and KCNK3 uninduced inactive.
Screening Cc1ccc(C)c(CSCC(=O)NCc2cccs2)c1 returned KCNK9 block inactive, KCNQ1 pot inactive, KCNQ1 inh inactive, KCNK3 block -11*, hERG rescue -3, KCNK3 confirm 84* and KCNK3 uninduced inactive.
COc1ccc(Cl)cc1-n1c(=S)sc2c(=O)[nH]c(SCC(=O)C(C)(C)C)nc21 was read as KCNK9 block inactive, KCNQ1 pot inactive, KCNQ1 inh inactive, KCNK3 block -9*, hERG rescue -16, KCNK3 confirm 88* and KCNK3 uninduced 0.14*.
`Oc1ccc(/C=N/Nc2ncc(Cl)cc2Cl)cc1` gave KCNK9 block inactive, KCNQ1 pot inactive, KCNQ1 inh inactive, KCNK3 block inactive and hERG rescue -1.
`O=C1COc2ccc(C(=O)COC(=O)c3cnc(Cl)c(Cl)c3)cc2N1` gave KCNK9 block inactive, KCNQ1 pot inactive, KCNQ1 inh inactive, KCNK3 block inactive and hERG rescue -20.
Screening Cc1cc(NC(=O)CSc2nc3c([nH]c4ccccc43)c(=O)n2-c2cccc(C(F)(F)F)c2)no1 returned KCNK9 block inactive, KCNQ1 pot inactive, KCNQ1 inh inactive, KCNK3 block -11*, hERG rescue -7, KCNK3 confirm 92* and KCNK3 uninduced inactive.
Screening Cc1ccc(S(=O)(=O)Nc2cc(C)c(O)c(Sc3n[nH]c(C)n3)c2)cc1 returned KCNK9 block inactive, KCNQ1 pot inactive, KCNQ1 inh inactive, KCNK3 block inactive and hERG rescue -6.
For CCC(c1nnnn1Cc1ccccc1)N1CCN(C(=O)c2ccco2)CC1 (centres undefined) the results were KCNK9 block inactive, KCNQ1 pot inactive, KCNQ1 inh inactive, KCNK3 block -12*, hERG rescue -9, KCNK3 confirm 72* and KCNK3 uninduced inactive.
